Data reported in ChEMBL document CHEMBL4196198, “Terpenoids from Euphorbia pedroi as Multidrug-Resistance Reversers” (J Nat Prod, 2018).
pIC50: −log10 of the molar value.

Columns and labels:
[1] = test system: L5178Y; test: Antiproliferative activity against mouse L5178Y cells after 72 hrs by MTT assay; assay type: cell-based
How it was run: (§1)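 L5178Y-PAR and ABCB1-transfected L5178Y-MDR cells seeded at 6 × 10^3 per well. Compounds tested in 2-fold serial dilutions for 72 h. MTT in PBS was added for 4 h, then SDS (10% in 0.01 M HCl) overnight at 37 °C. OD read at 550 nm (reference 630 nm), in quadruplicate. IC50 fitted from dose–inhibition curves; mean ± SD.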

[2] = test system: L5178Y; test: Antiproliferative activity against mouse L5178Y cells harboring human ABCB1 after 72 hrs by MTT assay; assay type: ADME, cell-based; how it was run: as §1
[3] = test system: COLO 320; test: Cytotoxicity against human COLO320 cells after 24 hrs by MTT assay; assay type: cell-based; conditions: COLO 320, 24 h
How it was run: (§2)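 Cells seeded at 1 × 10^4 per well, with adherent lines detached by trypsin-EDTA and allowed 4 h attachment at 37 °C, 5% CO2. Compounds in 2-fold serial dilutions for 24 h. MTT for 4 h, SDS/HCl solubilization overnight, OD 550 nm (ref 630 nm) in quadruplicate. Percent growth inhibition calculated vs cell and medium controls; IC50 from fitted curves.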

[4] = test system: COLO 205; test: Cytotoxicity against human COLO205 cells after 24 hrs by MTT assay; assay type: cell-based; conditions: COLO 205, 24 h; how it was run: as §2
[5] = test system: NIH3T3; test: Cytotoxicity against mouse NIH/3T3 cells after 24 hrs by MTT assay; assay type: cell-based; conditions: NIH3T3, 24 h; how it was run: as §2
[6] = test system: MRC5; test: Cytotoxicity against human MRC5 cells after 24 hrs by MTT assay; assay type: cell-based; conditions: MRC5, 24 h; how it was run: as §2
[7] = biological target: T1, ATP-dependent translocase ABCB1 (Homo sapiens, UniProt P08183); test: Modulation of human ABCB1 expressed in mouse L5178Y cells assessed as fluorescence activity ratio at 2 uM pretreated for 10 mins followed by rhodamine 123 addition and measured after 20 mins by flow cytometry (reference value: 1.01); assay type: cell-based
T1 sequence (P08183 whole entry): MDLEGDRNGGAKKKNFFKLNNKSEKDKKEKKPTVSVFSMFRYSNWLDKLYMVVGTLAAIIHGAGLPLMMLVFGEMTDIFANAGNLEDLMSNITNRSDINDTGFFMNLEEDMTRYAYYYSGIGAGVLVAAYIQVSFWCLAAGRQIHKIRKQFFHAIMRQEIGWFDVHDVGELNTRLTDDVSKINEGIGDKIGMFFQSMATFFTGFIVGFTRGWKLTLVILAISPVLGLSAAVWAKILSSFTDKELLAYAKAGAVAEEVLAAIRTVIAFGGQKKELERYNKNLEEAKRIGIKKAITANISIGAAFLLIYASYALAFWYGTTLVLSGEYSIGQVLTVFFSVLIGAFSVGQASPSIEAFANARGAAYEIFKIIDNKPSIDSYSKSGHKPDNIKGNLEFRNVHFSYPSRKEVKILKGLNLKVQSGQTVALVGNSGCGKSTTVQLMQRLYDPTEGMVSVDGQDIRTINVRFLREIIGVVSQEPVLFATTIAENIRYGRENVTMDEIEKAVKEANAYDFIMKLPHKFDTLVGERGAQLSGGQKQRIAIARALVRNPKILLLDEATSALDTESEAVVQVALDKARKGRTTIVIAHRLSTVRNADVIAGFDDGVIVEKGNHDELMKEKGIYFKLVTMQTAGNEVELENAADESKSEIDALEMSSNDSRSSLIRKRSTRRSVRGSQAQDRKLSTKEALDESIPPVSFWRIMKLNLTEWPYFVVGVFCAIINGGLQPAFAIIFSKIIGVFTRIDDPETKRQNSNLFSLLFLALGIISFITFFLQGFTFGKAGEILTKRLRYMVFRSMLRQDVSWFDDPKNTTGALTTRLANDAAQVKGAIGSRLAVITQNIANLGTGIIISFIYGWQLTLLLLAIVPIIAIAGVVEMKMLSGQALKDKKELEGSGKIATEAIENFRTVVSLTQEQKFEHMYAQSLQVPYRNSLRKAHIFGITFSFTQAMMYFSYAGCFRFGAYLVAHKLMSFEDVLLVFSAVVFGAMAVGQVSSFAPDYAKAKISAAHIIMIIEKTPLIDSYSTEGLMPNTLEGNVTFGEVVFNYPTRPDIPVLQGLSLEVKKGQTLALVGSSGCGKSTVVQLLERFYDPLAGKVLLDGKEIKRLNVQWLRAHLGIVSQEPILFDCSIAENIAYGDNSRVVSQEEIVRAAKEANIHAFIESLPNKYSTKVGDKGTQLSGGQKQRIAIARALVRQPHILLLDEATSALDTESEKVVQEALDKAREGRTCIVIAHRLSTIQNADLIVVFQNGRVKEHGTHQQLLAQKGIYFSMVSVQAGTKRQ

[8] = biological target: T1, ATP-dependent translocase ABCB1; test: Modulation of human ABCB1 expressed in mouse L5178Y cells assessed as fluorescence activity ratio at 20 uM pretreated for 10 mins followed by rhodamine 123 addition and measured after 20 mins by flow cytometry (reference value: 1.01); assay type: cell-based
[9] = biological target: T1, ATP-dependent translocase ABCB1; test: Modulation of ABCB1 (unknown origin) expressed in human COLO320 cells co-expressing LRP assessed as fluorescence activity ratio at 2 uM pretreated for 10 mins followed by rhodamine 123 addition and measured after 20 mins by flow cytometry (reference value: 0.79); assay type: cell-based
[10] = biological target: T1, ATP-dependent translocase ABCB1; test: Modulation of ABCB1 (unknown origin) expressed in human COLO320 cells co-expressing LRP assessed as fluorescence activity ratio at 20 uM pretreated for 10 mins followed by rhodamine 123 addition and measured after 20 mins by flow cytometry (reference value: 0.79); assay type: cell-based
[11] = biological target: T1, ATP-dependent translocase ABCB1; test: Modulation of human ABCB1 expressed in mouse L5178Y cells assessed as fluorescence activity ratio at 0.2 uM pretreated for 10 mins followed by rhodamine 123 addition and measured after 20 mins by flow cytometry (reference value: 1.01); assay type: cell-based
[12] = biological target: T1, ATP-dependent translocase ABCB1; test: Modulation of ABCB1 (unknown origin) expressed in human COLO320 cells co-expressing LRP assessed as fluorescence activity ratio at 0.2 uM pretreated for 10 mins followed by rhodamine 123 addition and measured after 20 mins by flow cytometry (reference value: 0.79); assay type: cell-based
[13] = biological target: T1, ATP-dependent translocase ABCB1; test: Modulation of human ABCB1 expressed in mouse L5178Y cells assessed as potentiation of doxorubicin-induced cytotoxicity by measuring combination index at ED50 measured after 48 hrs by MTT assay; assay type: cell-based
How it was run: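 Checkerboard in L5178Y-MDR cells: doxorubicin diluted 14.7–0.1 μM along one axis, modulator diluted from 2-fold its IC50 along the other, at fixed ratios. Cells at 2 × 10^5/mL, 48 h, MTT read-out. Dose–response curves fitted by Chou median-effect equation, keeping only r > 0.90. CI at 50% inhibition given as mean ± SD of three CI values from different drug ratios.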

Row | Structure (SMILES) | Ratio [7] | Ratio [8] | Ratio [9] | Ratio [10] | Ratio [11] | Ratio [12] | pIC50 [1] | pIC50 [2] | pIC50 [3] | pIC50 [4] | pIC50 [5] | pIC50 [6] | CI [13]
1 | C[C@H](C/C=C/C(C)(C)O)[C@H]1CC[C@@]2(C)[C@@H]3CC[C@H]4C(C)(C)[C@@H](O)CC[C@@]45C[C@@]35CC[C@]12C | 10.68 | 67.05 | 1.26 | 3.45 |  |  | < 5.00 | < 5.00 | < 5.00 | < 5.00 | < 5.00 | < 5.00 | 
2 | CC1=C2C=C3CC[C@@H]4C(C)(C)/C(=N/OC(=O)c5ccco5)CC[C@@]4(C)[C@@H]3C[C@H]2OC1=O | 2.1 | 40.69 |  |  |  |  | < 5.00 | < 5.00 |  |  |  |  | 0.454
3 | CC1=C2C=C3CC[C@@H]4C(C)(C)/C(=N/OC(=O)c5cccs5)CC[C@@]4(C)[C@@H]3C[C@H]2OC1=O | 1.09 | 7.09 |  |  |  |  | < 5.00 | < 5.00 |  |  |  |  | 0.324
4 | C=C(C)[C@H](O)CC[C@@H](C)[C@H]1CC[C@@]2(C)[C@@H]3CC[C@H]4C(C)(C)[C@@H](O)CC[C@@]45C[C@@]35CC[C@]12C | 5.91 | 43.58 | 0.77 | 5.91 |  |  | < 5.00 | < 5.00 | < 5.00 | < 5.00 | < 5.00 | < 5.00 | 
5 | CCCC(=O)O/N=C1\CC[C@@]2(C)[C@@H]3C[C@H]4OC(=O)C(C)=C4C=C3CC[C@@H]2C1(C)C | 1.36 | 10.38 |  |  |  |  | < 5.00 | < 5.00 |  |  |  |  | 0.387
6 | CC[C@H](CC[C@@H](C)[C@H]1CC[C@H]2[C@@H]3CCC4=CC(=O)CC[C@]4(C)[C@H]3CC[C@]12C)C(C)C | 2.51 | 22.56 | 0.97 | 1.34 |  |  | < 5.00 | < 5.00 | < 5.00 | < 5.00 | < 5.00 | < 5.00 | 
7 | CC1=C2C=C3CC[C@@H]4C(C)(C)/C(=N/OC(=O)c5ccccc5)CC[C@@]4(C)[C@@H]3C[C@H]2OC1=O | 5.78 | 56.37 |  |  |  |  | < 5.00 | < 5.00 |  |  |  |  | 0.152
8 | CC1=C2C=C3CC[C@@H]4C(C)(C)C(=O)CC[C@@]4(C)[C@@H]3C[C@H]2OC1=O [HELIOSCOPINOLIDE E] | 1.84 | 10.23 | 0.44 | 0.98 |  |  | < 5.00 | < 5.00 | < 5.00 | < 5.00 | < 5.00 | < 5.00 | 0.367

More lines, main results first:

Row | Ratio [7] | Ratio [8] | Ratio [9] | Ratio [10] | Ratio [11] | Ratio [12] | Structure (SMILES) | pIC50 [1] | pIC50 [2] | pIC50 [3] | pIC50 [4] | pIC50 [5] | pIC50 [6] | CI [13]
9 | 6.14 | 30.68 | 1.09 | 1.84 |  |  | C=C(CC[C@@H](C)[C@H]1CC[C@@]2(C)C3=C(C(=O)C[C@]12C)[C@@]1(C)CC[C@H](O)[C@@H](C)[C@@H]1CC3=O)C(C)C | < 5.00 | < 5.00 | < 5.00 | < 5.00 | < 5.00 | < 5.00 | 
10 | 54.38 | 96.02 | 2.27 | 8 | 43.75 | 1.68 | C=C(CC[C@@H](C)[C@H]1CC[C@@]2(C)C(=O)[C@@]3(CC[C@]12C)[C@@H](O)C[C@H]1[C@H](C)[C@@H](O)CC[C@@]13C)C(C)C | < 5.00 | < 5.00 | < 5.00 | < 5.00 | < 5.00 | < 5.00 | 0.872
11 | 1.06 | 1.7 | 2.1 | 4.71 |  |  | CC1(C)CC[C@]2(C(=O)O)CC[C@]3(C)C(=CC[C@@H]4[C@@]5(C)CC[C@H](O)C(C)(C)[C@@H]5CC[C@]43C)[C@@H]2C1 [OLEANOLIC_ACID] | < 5.00 | < 5.00 | < 5.00 | < 5.00 | < 5.00 | < 5.00 | 
12 | 0.96 | 4.88 |  |  |  |  | CC1=C2C=C3CC[C@@H]4C(C)(C)/C(=N/O)CC[C@@]4(C)[C@@H]3C[C@H]2OC1=O | < 5.00 | < 5.00 |  |  |  |  | 0.477
13 | 3.02 | 38.64 |  |  |  |  | CC(=O)O/N=C1\CC[C@@]2(C)[C@@H]3C[C@H]4OC(=O)C(C)=C4C=C3CC[C@@H]2C1(C)C | < 5.00 | < 5.00 |  |  |  |  | 0.501
14 | 1.7 | 8.18 | 1.73 | 6.78 |  |  | CC1=C2C=C3CC[C@@H]4C(C)(C)[C@@H](O)CC[C@@]4(C)[C@@H]3C[C@H]2OC1=O [HELIOSCOPINOLIDE B] | < 5.00 | < 5.00 | < 5.00 | < 5.00 | < 5.00 | < 5.00 | 0.652
